# Assay results published in ChEMBL document CHEMBL4004830 (J Med Chem, 2017).
# Active and inactive are the calls of the source. No cut-off for these calls is given here.
# Columns and labels:
# [1] = target: CDK2/Cyclin A2 (Homo sapiens, UniProt P24941); assay: (§1) Inhibition of CDK2/cyclin A (unknown origin) in presence of [gamma-33P]-ATP […]; type: protein-complex assay; settings: read-out: Ki(app)
# [2] = target: Cyclin-dependent kinase 1/cyclin B1 (Homo sapiens, UniProt P06493); assay: (§2) Inhibition of CDK1/cyclin B (unknown origin) in presence of [gamma-33P]-ATP […]; type: protein-complex assay; settings: read-out: Ki(app)
# Sequence of Cyclin-dependent kinase 1/cyclin B1 (P06493 whole entry): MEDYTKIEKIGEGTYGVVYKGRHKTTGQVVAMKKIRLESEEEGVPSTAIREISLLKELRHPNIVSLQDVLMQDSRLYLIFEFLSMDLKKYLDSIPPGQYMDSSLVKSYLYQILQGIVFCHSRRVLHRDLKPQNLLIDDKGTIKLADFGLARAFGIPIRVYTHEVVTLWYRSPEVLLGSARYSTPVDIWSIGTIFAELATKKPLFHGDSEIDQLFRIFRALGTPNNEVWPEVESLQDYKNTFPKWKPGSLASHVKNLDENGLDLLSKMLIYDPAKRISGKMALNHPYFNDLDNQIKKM
# Sequence of Cyclin-dependent kinase 1/cyclin B1 (P14635 whole entry, further chain): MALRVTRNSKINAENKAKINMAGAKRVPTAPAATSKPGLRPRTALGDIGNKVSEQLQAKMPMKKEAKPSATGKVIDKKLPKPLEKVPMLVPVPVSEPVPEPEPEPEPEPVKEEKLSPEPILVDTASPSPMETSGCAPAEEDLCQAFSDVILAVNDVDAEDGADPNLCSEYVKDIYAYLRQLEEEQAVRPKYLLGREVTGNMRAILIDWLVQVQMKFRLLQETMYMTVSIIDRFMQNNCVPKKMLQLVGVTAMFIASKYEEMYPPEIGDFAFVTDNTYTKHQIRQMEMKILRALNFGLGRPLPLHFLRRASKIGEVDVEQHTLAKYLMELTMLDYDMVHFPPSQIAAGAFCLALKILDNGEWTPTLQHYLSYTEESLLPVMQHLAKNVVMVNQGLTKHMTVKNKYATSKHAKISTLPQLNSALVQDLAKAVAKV
# [3] = test system: MV4-11; assay: Growth inhibition of human MV4-11 cells after 72 hrs by resazurin assay; type: functional; settings: MV4-11, 72 h
# Procedure, shortened: (§3)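 72 h antiproliferation assay, resazurin read-out for MV4-11 and MTT read-out for MDA-MB-453; values from at least two replicates.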
# [4] = target: Cyclin-dependent kinase 4/cyclin D1 (Homo sapiens, UniProt P11802); assay: Inhibition of CDK4/cyclin D1 (unknown origin) in presence of [gamma-33P]-ATP […]; type: protein-complex assay; settings: read-out: Ki(app)
# Sequence of Cyclin-dependent kinase 4/cyclin D1 (P11802 whole entry): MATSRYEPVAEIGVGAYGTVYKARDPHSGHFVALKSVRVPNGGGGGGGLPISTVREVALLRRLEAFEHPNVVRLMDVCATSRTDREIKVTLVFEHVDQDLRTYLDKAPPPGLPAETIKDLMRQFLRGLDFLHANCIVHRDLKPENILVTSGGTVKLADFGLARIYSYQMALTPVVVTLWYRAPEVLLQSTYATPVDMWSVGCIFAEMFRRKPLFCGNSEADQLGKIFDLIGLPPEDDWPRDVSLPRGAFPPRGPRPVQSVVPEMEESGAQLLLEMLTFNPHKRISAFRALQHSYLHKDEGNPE
# Sequence of Cyclin-dependent kinase 4/cyclin D1 (P24385 whole entry, further chain): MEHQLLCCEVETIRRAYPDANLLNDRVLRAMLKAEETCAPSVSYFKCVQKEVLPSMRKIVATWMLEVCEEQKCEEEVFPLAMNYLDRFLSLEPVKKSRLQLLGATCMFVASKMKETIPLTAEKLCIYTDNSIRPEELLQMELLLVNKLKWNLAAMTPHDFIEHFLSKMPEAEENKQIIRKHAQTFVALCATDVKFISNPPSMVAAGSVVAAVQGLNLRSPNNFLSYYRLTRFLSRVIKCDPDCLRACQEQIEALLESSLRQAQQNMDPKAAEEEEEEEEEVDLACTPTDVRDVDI
# [5] = target: CDK6/cyclin D3 (Homo sapiens, UniProt Q00534); assay: Inhibition of CDK6/cyclin D3 (unknown origin) in presence of [gamma-33P]-ATP […]; type: protein-complex assay; settings: read-out: Ki(app)
# Sequence of CDK6/cyclin D3 (P30281 whole entry): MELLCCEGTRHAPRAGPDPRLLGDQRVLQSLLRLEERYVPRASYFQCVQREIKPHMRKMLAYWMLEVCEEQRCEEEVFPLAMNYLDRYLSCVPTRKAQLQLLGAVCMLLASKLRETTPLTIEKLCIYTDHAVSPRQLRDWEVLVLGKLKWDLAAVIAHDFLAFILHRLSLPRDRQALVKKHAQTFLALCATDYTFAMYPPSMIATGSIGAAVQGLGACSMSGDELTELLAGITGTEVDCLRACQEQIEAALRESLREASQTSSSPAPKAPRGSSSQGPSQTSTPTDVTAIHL
# Sequence of CDK6/cyclin D3 (Q00534 whole entry): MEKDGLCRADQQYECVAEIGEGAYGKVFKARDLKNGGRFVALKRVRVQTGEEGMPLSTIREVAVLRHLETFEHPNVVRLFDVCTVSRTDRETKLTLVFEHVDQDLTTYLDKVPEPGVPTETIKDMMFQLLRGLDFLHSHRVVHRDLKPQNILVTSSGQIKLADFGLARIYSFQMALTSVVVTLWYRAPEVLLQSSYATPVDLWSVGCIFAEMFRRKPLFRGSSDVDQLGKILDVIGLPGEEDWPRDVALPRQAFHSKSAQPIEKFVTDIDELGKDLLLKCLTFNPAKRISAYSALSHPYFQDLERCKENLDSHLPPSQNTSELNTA
# [6] = target: CDK9/cyclin T1 (Homo sapiens, UniProt P50750); assay: Inhibition of CDK9/cyclin T1 (unknown origin) in presence of [gamma-33P]-ATP […]; type: protein-complex assay; settings: read-out: Ki(app)
# Sequence of CDK9/cyclin T1 (O60563 whole entry): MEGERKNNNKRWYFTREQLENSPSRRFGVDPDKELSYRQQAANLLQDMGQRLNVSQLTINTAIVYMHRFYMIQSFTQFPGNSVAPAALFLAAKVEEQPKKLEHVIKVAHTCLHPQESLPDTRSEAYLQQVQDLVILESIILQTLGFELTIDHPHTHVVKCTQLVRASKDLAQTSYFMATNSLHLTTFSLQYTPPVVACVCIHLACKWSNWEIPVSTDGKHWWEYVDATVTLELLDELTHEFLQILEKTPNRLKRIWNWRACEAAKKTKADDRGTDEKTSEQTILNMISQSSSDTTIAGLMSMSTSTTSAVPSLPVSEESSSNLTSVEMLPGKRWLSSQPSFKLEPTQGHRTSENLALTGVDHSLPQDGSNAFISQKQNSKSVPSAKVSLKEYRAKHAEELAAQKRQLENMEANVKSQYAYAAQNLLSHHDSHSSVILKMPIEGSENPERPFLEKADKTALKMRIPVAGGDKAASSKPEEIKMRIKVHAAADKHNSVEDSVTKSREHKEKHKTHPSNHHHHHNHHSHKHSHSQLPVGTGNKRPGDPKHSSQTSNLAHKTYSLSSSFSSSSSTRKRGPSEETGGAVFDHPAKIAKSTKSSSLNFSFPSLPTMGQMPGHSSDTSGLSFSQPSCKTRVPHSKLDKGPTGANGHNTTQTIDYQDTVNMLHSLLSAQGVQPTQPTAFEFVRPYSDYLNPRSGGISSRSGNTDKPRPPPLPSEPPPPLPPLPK
# Sequence of CDK9/cyclin T1 (P50750 whole entry): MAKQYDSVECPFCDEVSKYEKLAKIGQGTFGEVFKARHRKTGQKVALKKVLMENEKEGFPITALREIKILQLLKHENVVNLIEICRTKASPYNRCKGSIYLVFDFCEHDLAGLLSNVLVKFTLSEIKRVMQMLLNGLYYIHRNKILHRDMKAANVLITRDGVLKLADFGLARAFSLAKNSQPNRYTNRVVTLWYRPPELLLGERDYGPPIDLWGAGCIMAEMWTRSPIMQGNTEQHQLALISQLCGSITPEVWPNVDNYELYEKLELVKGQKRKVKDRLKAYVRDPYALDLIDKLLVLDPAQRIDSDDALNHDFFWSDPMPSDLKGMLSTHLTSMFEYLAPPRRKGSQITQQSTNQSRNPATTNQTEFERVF
# [7] = target: Cyclin-dependent kinase 7/ cyclin H (Homo sapiens, UniProt P50613); assay: (§4) Inhibition of CDK7/cyclin H (unknown origin) in presence of [gamma-33P]-ATP […]; type: protein-complex assay; settings: read-out: Ki(app)
# Sequence of Cyclin-dependent kinase 7/ cyclin H (P51946 whole entry): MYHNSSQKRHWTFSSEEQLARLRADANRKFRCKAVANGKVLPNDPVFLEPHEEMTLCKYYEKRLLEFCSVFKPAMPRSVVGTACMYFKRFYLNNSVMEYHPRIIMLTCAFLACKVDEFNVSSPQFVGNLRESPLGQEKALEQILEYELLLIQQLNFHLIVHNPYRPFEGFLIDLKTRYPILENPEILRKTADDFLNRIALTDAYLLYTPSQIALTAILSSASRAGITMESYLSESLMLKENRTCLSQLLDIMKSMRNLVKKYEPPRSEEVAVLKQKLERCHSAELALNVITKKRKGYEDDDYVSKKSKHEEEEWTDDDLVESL
# Sequence of Cyclin-dependent kinase 7/ cyclin H (P50613 whole entry): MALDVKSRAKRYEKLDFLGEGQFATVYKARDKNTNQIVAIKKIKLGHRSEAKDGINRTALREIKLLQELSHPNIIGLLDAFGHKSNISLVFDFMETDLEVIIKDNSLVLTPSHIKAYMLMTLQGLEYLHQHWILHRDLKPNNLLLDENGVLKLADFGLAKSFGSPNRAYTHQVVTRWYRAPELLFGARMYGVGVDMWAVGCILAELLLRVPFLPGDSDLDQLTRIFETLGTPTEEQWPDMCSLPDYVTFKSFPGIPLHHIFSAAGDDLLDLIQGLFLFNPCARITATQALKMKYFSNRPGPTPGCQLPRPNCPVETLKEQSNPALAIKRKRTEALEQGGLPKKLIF
# [8] = test system: MDA-MB-453; assay: Growth inhibition of human MDA-MB-453 cells after 72 hrs by MTT assay; type: functional; settings: MDA-MB-453, 72 h; procedure, shortened: as §3
# [9] = target: Cyclin-dependent kinase 7/ cyclin H (Homo sapiens) (UniProt P51946+P50613); assay: as §4; type: protein-complex assay
# [10] = target: Cyclin-dependent kinase 1/cyclin B1 (Homo sapiens) (UniProt P06493+P14635); assay: as §2; type: protein-complex assay
# Sequence of Cyclin-dependent kinase 1/cyclin B1 (Homo sapiens) (P06493 whole entry, looked up): as the sequence (P06493 whole entry) above
# Sequence of Cyclin-dependent kinase 1/cyclin B1 (Homo sapiens) (P14635 whole entry, looked up): as the sequence (P14635 whole entry, further chain) above
# [11] = target: Serine/threonine-protein kinase pim-1 (Homo sapiens) (UniProt P11309); assay: Inhibition of recombinant full-length human N-terminal GST-tagged Pim-1 expressed in Escherichia coli assessed as residual activity at 10 uM; values are per cent of control
# [12] = target: Homeodomain-interacting protein kinase 2 (Homo sapiens) (UniProt Q9H2X6); assay: Inhibition of recombinant human N-terminal His6-tagged HIPK2 (165 to 564 amino acid residues) expressed in baculovirus infected Sf21 insect cells assessed as residual activity at 10 uM; values are per cent of control
# [13] = target: Fibroblast growth factor receptor 1 (Homo sapiens) (UniProt P11362); assay: Inhibition of recombinant human N-terminal GST-tagged FGFR1 (456 to 765 amino acid residues) expressed in baculovirus infected Sf21 insect cells assessed as residual activity at 10 uM; values are per cent of control
# Sequence of Fibroblast growth factor receptor 1 (Homo sapiens) (P11362 22-822 limits assumed): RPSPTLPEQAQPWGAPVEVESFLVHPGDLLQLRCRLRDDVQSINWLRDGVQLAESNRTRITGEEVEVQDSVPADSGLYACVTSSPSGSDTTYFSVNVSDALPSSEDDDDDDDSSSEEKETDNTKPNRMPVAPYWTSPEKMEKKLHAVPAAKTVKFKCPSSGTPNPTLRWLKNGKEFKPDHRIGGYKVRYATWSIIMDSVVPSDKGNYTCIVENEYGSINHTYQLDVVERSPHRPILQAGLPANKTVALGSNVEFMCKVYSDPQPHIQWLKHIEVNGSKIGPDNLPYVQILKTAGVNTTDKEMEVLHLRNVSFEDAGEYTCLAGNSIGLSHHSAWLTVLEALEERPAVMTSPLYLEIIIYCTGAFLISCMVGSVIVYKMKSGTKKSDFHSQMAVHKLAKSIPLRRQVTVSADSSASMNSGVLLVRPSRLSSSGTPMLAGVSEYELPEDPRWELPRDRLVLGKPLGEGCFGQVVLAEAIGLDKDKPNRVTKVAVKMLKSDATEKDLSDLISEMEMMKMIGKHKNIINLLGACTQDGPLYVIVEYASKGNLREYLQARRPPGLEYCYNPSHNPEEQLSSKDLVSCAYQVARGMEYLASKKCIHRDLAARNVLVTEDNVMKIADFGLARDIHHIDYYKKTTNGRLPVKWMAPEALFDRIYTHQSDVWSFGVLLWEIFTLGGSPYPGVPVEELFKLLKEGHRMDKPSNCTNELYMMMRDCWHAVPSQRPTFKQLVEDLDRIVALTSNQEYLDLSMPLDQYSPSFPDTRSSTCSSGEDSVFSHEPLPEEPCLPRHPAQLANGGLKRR
# [14] = species: Homo sapiens; assay: Inhibition of SGK (unknown origin) assessed as residual activity at 10 uM; values are per cent of control
# [15] = target: Vascular endothelial growth factor receptor 3 (Homo sapiens) (UniProt P35916); assay: Inhibition of recombinant human N-terminal GST-tagged Flt4 (800 to end amino acid residues) expressed in baculovirus infected Sf21 insect cells assessed as residual activity at 10 uM; values are per cent of control
# [16] = target: Dual specificity tyrosine-phosphorylation-regulated kinase 1A (Rattus norvegicus) (UniProt Q63470); assay: Inhibition of recombinant rat N-terminal GST-tagged DYRK1A (1 to 499 amino acid residues) expressed in Escherichia coli assessed as residual activity at 10 uM; values are per cent of control
# [17] = target: Dual specificity tyrosine-phosphorylation-regulated kinase 1B (Homo sapiens) (UniProt Q9Y463); assay: Inhibition of DYRK1B (unknown origin) assessed as residual activity at 10 uM; values are per cent of control
# [18] = target: Receptor-type tyrosine-protein kinase FLT3 (Homo sapiens) (UniProt P36888); assay: Inhibition of recombinant human N-terminal GST-tagged Flt3 (564 to end amino acid residues) expressed in baculovirus infected Sf21 insect cells assessed as residual activity at 10 uM; values are per cent of control
# [19] = target: Death-associated protein kinase 1 (Homo sapiens) (UniProt P53355); assay: Inhibition of recombinant human N-terminal GST-tagged DAPK1 (1 to 296 amino acid residues) expressed in baculovirus infected Sf21 cells assessed as residual activity at 10 uM; values are per cent of control
# [20] = target: MAP kinase-interacting serine/threonine-protein kinase 2 (Homo sapiens) (UniProt Q9HBH9); assay: Inhibition of recombinant full-length human N-terminal His6-tagged Mnk2 expressed in baculovirus infected Sf21 insect cells assessed as residual activity at 10 uM; values are per cent of control
# [21] = target: CDK2/Cyclin A2 (Homo sapiens) (UniProt P24941+P20248); assay: as §1; type: protein-complex assay
SMILES,Ki [2],GI50 [3],Ki [6],Ki [7],GI50 [8],also measured
Cc1nc(NC2CCCC2)sc1-c1ccnc(Nc2ccc(N3CCN(S(C)(=O)=O)CC3)cn2)n1,1100 nM,176 nM,1320 nM,2640 nM,215 nM,Ki [1]: 77 nM; Ki [4]: 7 nM; Ki [5]: 55 nM
Cc1nc(NC2CCCC2)sc1-c1nc(Nc2ccc(N3CCCNCC3)cn2)ncc1F,> 5000 nM,29 nM,–,815 nM,83 nM,–
CC(=O)N1CCN(c2ccc(Nc3nccc(-c4sc(N(C)C5CCCC5)nc4C)n3)nc2)CC1,–,328 nM,> 5000 nM,–,6860 nM,Ki(app) [9]: inactive
Cc1nc(NC(C)C)sc1-c1ccnc(Nc2ccc(N3CCCNCC3)cn2)n1,> 5000 nM,255 nM,–,1160 nM,938 nM,–
Cc1nc(NC2CCCC2)sc1-c1nc(Nc2ccc(N3CCNCC3)cn2)ncc1F,–,53 nM,–,790 nM,780 nM,–
Cc1nc(NC(C)C)sc1-c1ccnc(Nc2ccc(N3CCN(C)CC3)cn2)n1,–,75 nM,–,760 nM,618 nM,–
Cc1nc(N(C)C2CCCC2)sc1-c1ccnc(Nc2ccc(N3CCN(C)CC3)cn2)n1,> 5000 nM,20 nM,–,> 5000 nM,3360 nM,–
Cc1nc(N(C2CCCC2)C2CCCC2)sc1-c1ccnc(Nc2ccc(N3CCNCC3)cn2)n1,> 5000 nM,714 nM,> 5000 nM,> 5000 nM,373 nM,Ki [1]: > 5000 nM; Ki [4]: 71 nM; Ki [5]: 539 nM
Cc1nc(NC2CCCC2)sc1-c1nc(Nc2ccc(N3CCN(S(C)(=O)=O)CC3)cn2)ncc1F,–,2630 nM,> 5000 nM,–,2810 nM,Ki(app) [10]: inactive; Ki(app) [9]: inactive
CC(=O)N1CCN(c2ccc(Nc3ncc(F)c(-c4sc(NC5CCCC5)nc4C)n3)nc2)CC1,> 5000 nM,15 nM,–,> 5000 nM,8110 nM,–
Cc1nc(NC2CCCC2)sc1-c1nc(Nc2ccc(N3CCN(C)CC3)cn2)ncc1F,2330 nM,73 nM,505 nM,2020 nM,202 nM,Ki [1]: 103 nM; residual activity [11]: < 10%; residual activity [12]: < 10%; residual activity [13]: < 10%; residual activity [14]: < 10%; residual activity [15]: < 10%; Ki [4]: 1 nM; residual activity [16]: < 10%; residual activity [17]: < 10%; residual activity [18]: < 10%; Ki [5]: 3 nM; residual activity [19]: < 10%; residual activity [20]: < 10%
CCN1CCN(Cc2ccc(Nc3ncc(F)c(-c4sc(NC5CCCC5)nc4C)n3)nc2)CC1 [ULECACICLIB],–,10 nM,–,630 nM,622 nM,Ki(app) [10]: inactive
Cc1nc(NC2CCCC2)sc1-c1ccnc(Nc2ccc(N3CCCCC3)cn2)n1,–,191 nM,> 5000 nM,–,7040 nM,Ki [1]: > 5000 nM; Ki(app) [10]: inactive; Ki(app) [9]: inactive
FC(F)(F)c1nc(NC2CCCC2)sc1-c1ccnc(Nc2ccc(N3CCOCC3)cn2)n1,–,69 nM,> 5000 nM,–,415 nM,Ki(app) [10]: inactive; Ki(app) [9]: inactive
O=CN1CCN(c2ccc(Nc3nccc(-c4sc(NC5CCCC5)nc4C(F)(F)F)n3)nc2)CC1,–,4 nM,> 5000 nM,1900 nM,336 nM,–
CC(=O)N1CCN(c2ccc(Nc3nccc(-c4sc(NC5CCCC5)nc4C(F)(F)F)n3)nc2)CC1,–,12 nM,> 5000 nM,2610 nM,77 nM,–
Cc1nc(NC(C)C)sc1-c1ccnc(Nc2ccc(N3CCNCC3)cn2)n1,–,93 nM,–,775 nM,31 nM,–

SMILES,Ki [2],GI50 [3],Ki [6],Ki [7],GI50 [8],also measured
Cc1nc(Nc2ccccc2)sc1-c1ccnc(Nc2ccc(N3CCNCC3)cn2)n1,–,56 nM,–,1660 nM,279 nM,Ki [1]: > 5000 nM
CN1CCN(c2ccc(Nc3nccc(-c4sc(NC5CCCC5)nc4C(F)(F)F)n3)nc2)CC1,–,1 nM,–,189 nM,420 nM,–
FC(F)(F)c1nc(NC2CCCC2)sc1-c1ccnc(Nc2ccc(N3CCNCC3)cn2)n1,–,2 nM,–,194 nM,81 nM,–
Cc1nc(NC2CCCC2)sc1-c1ccnc(Nc2ccc(N3CCC(N)CC3)cn2)n1,–,13 nM,–,1190 nM,55 nM,–
Cc1nc(NC(C)C)sc1-c1ccnc(Nc2ccc(N3CCOCC3)cn2)n1,> 5000 nM,32 nM,> 5000 nM,> 5000 nM,115 nM,–
CCN1CCN(c2ccc(Nc3nccc(-c4sc(NC5CCCC5)nc4C)n3)nc2)CC1,–,9 nM,–,780 nM,287 nM,–
Cc1nc(N(C)c2ccccc2)sc1-c1ccnc(Nc2ccc(N3CCN(C)CC3)cn2)n1,> 5000 nM,421 nM,–,> 5000 nM,150 nM,–
CC(=O)N1CCN(c2ccc(Nc3nccc(-c4sc(NC(C)C)nc4C)n3)nc2)CC1,–,2070 nM,–,4390 nM,344 nM,–
Cc1nc(Nc2ccccc2)sc1-c1ccnc(Nc2ccc(N3CCN(C)CC3)cn2)n1,–,508 nM,> 5000 nM,–,494 nM,Ki(app) [21]: inactive; Ki(app) [10]: inactive; Ki(app) [9]: inactive
Cc1nc(NC2CCCC2)sc1-c1nc(Nc2ccc(N3CCOCC3)cn2)ncc1F,4350 nM,290 nM,> 5000 nM,> 5000 nM,1440 nM,–
Cc1nc(NC2CCCC2)sc1-c1ccnc(Nc2ccccn2)n1,–,300 nM,> 5000 nM,–,4380 nM,–
CC(=O)N1CCN(c2ccc(Nc3nccc(-c4sc(NC5CCCC5)nc4C)n3)nc2)CC1,–,24 nM,–,3450 nM,591 nM,–
CCN1CCN(c2ccc(Nc3ncc(F)c(-c4sc(NC5CCCC5)nc4C)n3)nc2)CC1,–,13 nM,> 5000 nM,685 nM,66 nM,Ki(app) [10]: inactive
Cc1nc(NC2CCCC2)sc1-c1ccnc(Nc2ccc(N3CCCNCC3)cn2)n1,–,29 nM,–,282 nM,102 nM,–
Cc1nc(N(C)C2CCCC2)sc1-c1ccnc(Nc2ccc(N3CCNCC3)cn2)n1,–,285 nM,–,3200 nM,402 nM,–
Cc1nc(NC2CCCC2)sc1-c1ccnc(Nc2ccc(N3CCN(C)CC3)cn2)n1,–,9 nM,–,865 nM,130 nM,–
CCN1CCN(Cc2ccc(Nc3nccc(-c4sc(NC5CCCC5)nc4C)n3)nc2)CC1,> 5000 nM,19 nM,–,211 nM,69 nM,–
